Screening data (PubChem BioAssay)
NTR1 agonist – agonists of human neurotensin receptor NTR1 | P30989 | NTR1-U2OS beta-arrestin-GFP spot imaging, agonist mode | activation, % at 20 µM | 330,000 tested, 0.17% active;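 active = activation at or above 40% of the spot to cytoplasm intensity ratio, with at least 20 cells analyzed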
Target sequence (P30989 whole entry, looked up): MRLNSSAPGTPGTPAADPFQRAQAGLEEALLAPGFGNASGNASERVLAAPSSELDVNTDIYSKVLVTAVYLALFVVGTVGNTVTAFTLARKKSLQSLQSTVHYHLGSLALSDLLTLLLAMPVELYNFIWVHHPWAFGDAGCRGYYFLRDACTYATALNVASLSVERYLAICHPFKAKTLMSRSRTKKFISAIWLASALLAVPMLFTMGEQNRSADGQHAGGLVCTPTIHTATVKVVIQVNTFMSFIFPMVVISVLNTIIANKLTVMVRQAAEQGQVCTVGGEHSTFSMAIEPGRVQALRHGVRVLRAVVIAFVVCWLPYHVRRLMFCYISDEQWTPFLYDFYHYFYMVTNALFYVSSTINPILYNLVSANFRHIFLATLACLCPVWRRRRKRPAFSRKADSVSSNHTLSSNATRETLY
TAAR1 antag – human TAAR1 antagonism; CHO RD-HGA16 TAAR1, Fluo-8 calcium fluorescence, antagonist; 360,000 tested, 1.5% active; Q96RJ0; inhibition, % at 3 µM;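 active = inhibition above a per-plate cutoff, the mean inhibition of test compounds on that plate plus 3 SD, cut at about 49% in these data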
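Assay system: CHO-derived RD-HGA16 cells stably expressing human TAAR1 plus Gα16. Timing: 140 s kinetic read after compound, 140 s after agonist. Technique: kinetic Fluo-8 calcium fluorescence measurement. Measure: % inhibition of agonist calcium response.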
TAAR1 ag – human TAAR1 agonism; Q96RJ0; CHO RD-HGA16 TAAR1, Fluo-8 calcium fluorescence; vehicle wells 0%, saturating PEA agonist 100%; activation, % at 3 µM; 360,000 tested, 0.99% active; AID 624467;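 active = activation above the mean activation of all test compounds in the run plus 3 SD, cut at about 38% in these data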
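Benchmarks: low control DMSO, high control PEA (EC100); System: CHO RD-HGA16 cells carrying human TAAR1 plus Gα16; Detection: Fluo-8 fluorescence, 5 s baseline then 140 s kinetic read; Schedule: 17-24 h plating, Fluo-8 75 min 37 °C, 30 min RT; Read-out basis: % activation from peak over basal fluorescence ratio, DMSO-to-PEA scaled.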
CHO parental Ca – counter-screen: ATP calcium response change in parental CHO cells. parental CHO-K1, ATP-induced calcium, Fluo-8 fluorescence. inhibition, % at 5.6 µM. 330,000 tested, 0.63% active;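 active = inhibition above that plate's mean sample inhibition plus 3 SD, cut at about 26% in these data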
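Material: parental CHO cells / Compound: single nominal dose of 5.6 µM per compound / Signal: Fluo-8 fluorescence / Replicates: singlicate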
OX1R antag-1 – blocks the human orexin 1 receptor; OX1R-expressing cells, FRET antagonist read-out; inhibition, % at 6.6 µM; 330,000 tested, 1.8% active; in the data active = inhibition mostly above about 38%, no sharp cut-off; inactive = mostly below about 40%
OX1R antag-2 – human HCRTR1 antagonism; CHO/OX1R cells, Fluo-8 calcium fluorescence, orexin A; inhibition, % at 5 µM; 330,000 tested, 0.43% active;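 active = inhibition above its plate's threshold, mean inhibition of all tested compounds on the plate plus 3 SD, cut at about 37% in these data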
A number is an active result; . = inactive; / = no result given. Only some compounds are listed: those with a hit (about 4% of all), similar ones and a draw of the others.

SMILES | NTR1 agonist | TAAR1 antag | TAAR1 ag | CHO parental Ca | OX1R antag-1 | OX1R antag-2
O=C(NC(=S)N1CCCCC1)c1csc([N+](=O)[O-])c1 | . | . | . | . | 37 | .
Cc1nnc(NC(=O)C2c3ccccc3Oc3ccccc32)s1 | . | . | . | . | . | .
Cc1cc(/C=C\c2ccc3cc(N(C)C)ccc3[n+]2C)c(C)n1-c1ccccc1 | . | / | / | 54 | 80 | 51
O=S(=O)(NCc1cc(-c2ccc(Cl)cc2)no1)c1ccc(Cl)cc1 | . | . | . | 92.6 | . | 51.1
Cc1cccc(NC(=O)c2ccc([N+](=O)[O-])s2)n1 | . | . | . | . | 36 | .
N#Cc1c(SC(C(=O)O)c2ccccc2)nc2c(c1-c1cccs1)CCCC2 (stereo not drawn) | . | . | 37.9 | . | . | .
Nc1cc2c(cc1[N+](=O)[O-])OCCOCCOCCO2 | . | . | . | . | . | .
CN(Cc1nc2ccccc2c(=O)[nH]1)C(=O)c1cc(-c2ccc(Br)cc2)nc2ccccc12 | / | 50 | . | / | / | /
O=C(Nc1ccc(F)cc1)Nc1csc2ccccc12 | . | . | . | . | . | .
O=C(OCc1cccc(C(F)(F)F)c1)c1cc(S(=O)(=O)N2CCOCC2)ccc1F | . | . | . | . | . | .
O=C(N/N=C/c1ccc(Cl)c([N+](=O)[O-])c1)c1ccc2nc[nH]c2c1 | . | . | . | . | 58 | .
Cc1cc(=O)[nH]c(SCC(=O)NCCC2=CCCCC2)n1 | . | . | 41 | . | . | .
N#Cc1cc(Oc2cccc3cccnc23)c(-n2nnc3ccccc32)cc1C#N | . | . | . | . | . | 46
Cc1ccc(NC(=O)CSc2nnc(Cc3csc(C)n3)o2)cc1 | . | . | . | . | . | .
Cc1n[nH]c(C)c1CCCCOc1ccccc1[N+](=O)[O-] | . | . | . | 48.0 | 58.8 | .
CC(=NNc1cc(C)c2ccccc2n1)c1ccccn1 | / | . | . | / | / | /
Oc1ccc(C[C@@H]2CNCCN2CCCCC2CCCCC2)cc1 | . | . | 43 | . | . | .
O=C(N[C@@H](Cc1cccnc1)C(=O)N1CCC[C@H]1C(=O)NCc1ccccc1)c1ccc(Cl)c(Cl)c1 | / | . | . | / | / | /
Cc1ccc(CNC(=O)Cn2nnc(C(=O)Nc3cccc(C)c3C)c2N)cc1 | . | . | . | . | . | .
N#CCc1nc2ccc(S(=O)(=O)N3CCOCC3)cc2s1 | . | . | . | 35 | . | 41
CCOC(=O)c1cc2c(=O)n3ccccc3nc2n(Cc2ccco2)c1=NC(=O)c1ccccc1OC | . | . | . | . | . | .
Cc1occc1C(=O)N/N=C/c1ccc(Cl)c([N+](=O)[O-])c1 | . | . | . | . | 64 | .
COc1ccc(C(CCNCc2ccc(OC(C)C)cc2)C(C)C)cc1 (stereo not drawn) | . | . | . | 27.0 | . | .
O=C(Nc1ccc(OCC(F)(F)C(F)F)c(C(F)(F)F)c1)c1ccccc1O | . | . | . | 72.0 | 84.5 | 66.4
CN1C[C@H]2CON(C)[C@H]2C[C@H]1c1cccc(N2CCOCC2)c1 | / | . | . | / | / | /
SMILES | NTR1 agonist | TAAR1 antag | TAAR1 ag | CHO parental Ca | OX1R antag-1 | OX1R antag-2
CN(C)CCNC(=O)C(=O)NCC1OCCN1S(=O)(=O)c1cc(F)ccc1F (stereo not drawn) | . | . | . | . | . | .
O=C(CCCCCN1C(=O)c2cccc3cccc(c23)C1=O)NCCCO | . | . | . | . | 52 | .
COc1ccc(C(=O)N2CCC(C(=O)O)CC2)c2ccccc12 | . | . | . | . | . | .
COc1cccc(-c2cnc3c(NC(C)=O)cc(-c4cccc(NS(C)(=O)=O)c4)cn23)c1 | / | 50 | . | / | / | /
CCc1cccc(-n2c(C)cc(O)cc2=O)c1 | / | . | . | / | / | /
CS(=O)(=O)c1ccc(C(=O)OCC(=O)c2ccc(Cl)s2)cc1 | . | . | . | . | . | .
CC(C)(C)c1ccc(CC(=O)N2CCC2(C)C(=O)Nc2cnc3ccccc3c2)cc1 (stereo not drawn) | / | 52.6 | . | / | / | /
CC(C)C[C@H](NC(=O)c1nc[nH]c1C(=O)NCc1ccc(CNC(=O)OC(C)(C)C)cc1)C(=O)OCc1ccccc1 | . | . | . | . | . | .
O=C(C(=O)N(Cc1ccccc1)Cc1ccccc1)c1c(-c2ccccc2)[nH]c2ccccc12 | / | 74.9 | . | / | / | /
CCCCc1c(-c2ccccc2OC)ncn1CCc1cccc(OC)c1 | / | . | . | / | / | /
Cc1cc2c(c(=O)o1)[C@@]1(C(=O)Nc3ccccc31)C1=C(CCCC1=O)O2 | / | . | . | / | / | /
O=C(O)c1ccc(-c2ccc(-c3ccccc3)cc2)s1 | . | / | / | . | . | .
COc1cc(/C=C/C(=O)OCC(=O)N2CCCc3ccccc32)ccc1O | . | . | . | . | . | .
CCOC(=O)c1cnc(SCc2nc(N)nc(Nc3ccc(F)cc3)n2)nc1N | . | . | . | . | 61 | .
C[C@H](O)[C@@H]1C(=O)N2CCc3c([nH]c4c(-c5ccccc5)cccc34)[C@@H]2C[C@@H]1N(C)C(=S)Nc1ccc(C#N)cc1 | / | . | . | / | / | /
Clc1cccc(CNCCCSc2ncccn2)c1 | . | . | . | . | . | .
COc1ccc(CNc2nc3ccccc3n2CCN2CCCCC2)cc1 | . | . | . | . | . | .
Cc1nnc(NC(=O)C2CC(=O)N(c3ccccc3)C2)s1 (stereo not drawn) | . | . | . | . | . | .
CCc1nc2c(OCc3ccc(C#N)cc3)cccn2c1N(C)C(=O)C(C)C | / | . | . | / | / | /
COC(=O)c1c(-c2ccc(S(C)(=O)=O)cc2)sc2cc(OC)ccc12 | . | . | . | . | . | .
COc1ccc(NC(=O)C(Cl)=C(Cl)Cl)cn1 | . | . | . | / | / | /
CC(=O)c1cccc(NC(=O)Nc2ccccc2)c1 | . | . | . | . | . | .
Cc1ccc(C)c(S(=O)(=O)N2CCCOC2CNC(=O)C(=O)NCc2ccco2)c1 (stereo not drawn) | . | . | . | . | . | .
O=C1CNC(=S)N1CCc1ccccc1Cl | . | . | . | . | . | .
O=C(CSc1nnc(Cn2nnc3ccccc32)o1)N(Cc1ccc(Cl)cc1)c1ccccc1 | . | . | . | 66.3 | 75.5 | 52.6
Cc1ccccc1NC(=O)CSc1nnc2ccc(-c3ccccn3)nn12 | . | . | . | . | 55 | .
Cc1ccc(S(=O)(=O)NCCC(=O)OCc2ccc([N+](=O)[O-])cc2)cc1C | . | 50.2 | . | 40.9 | . | .
Cc1ccc(-c2noc(CCC(=O)NCCCN3CCN(c4cccc(Cl)c4)CC3)n2)cc1 | . | . | . | . | . | 52
COc1ccccc1-n1c(Cc2cccc3ccccc23)nnc1SCC(=O)O | / | . | . | / | / | /
